The source made the active and inactive calls. The rule behind the calls is not given here.
Columns and labels:
[1] = test system: K562; assay: Induction of apoptosis in human K562 cells incubated for 24 hrs by annexin V FITC and propidium iodide staining based flow cytometry relative to control; format: functional; set-up: concentration or dose not given beside the values
[2] = test system: K562; assay: Antiproliferative activity against human K562 cells assessed as reduction in cell growth incubated for 72 hrs by MTT assay; format: functional, cell-based; conditions: K562, 72 h
Procedure, shortened: (§1)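 Colorimetric MTT assay on human tumour lines K562 (chronic myeloid leukemia), HL-60 (promyelocytic leukemia), Jurkat (T cell leukemia), Raji (Burkitt's lymphoma), HT-29 (colorectal adenocarcinoma), HeLa (cervix adenocarcinoma) and normal lung fibroblast MRC-5; cells exposed to compounds for 72 h.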

[3] = test system: HL-60; assay: Antiproliferative activity against human HL60 cells assessed as reduction in cell growth incubated for 72 hrs by MTT assay; format: functional, cell-based; conditions: HL-60, 72 h
Procedure, shortened: as §1, with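 “h. IC50 taken as concentration giving 50% growth inhibition versus untreated control.” for “h.”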

[4] = test system: Jurkat; assay: Antiproliferative activity against human Jurkat cells assessed as reduction in cell growth incubated for 72 hrs by MTT assay; format: functional, cell-based
Procedure, shortened: as §1, with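 “h. IC50 taken as concentration giving 50% growth inhibition versus untreated control.” for “h.”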

[5] = test system: Raji; assay: Antiproliferative activity against human Raji cells assessed as reduction in cell growth incubated for 72 hrs by MTT assay; format: functional, cell-based; procedure, shortened: as §1
[6] = test system: HT-29; assay: Antiproliferative activity against human HT-29 cells assessed as reduction in cell growth incubated for 72 hrs by MTT assay; format: functional, cell-based; conditions: HT-29, 72 h
Procedure, shortened: as §1, with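 “h. IC50 taken as concentration giving 50% growth inhibition versus untreated control.” for “h.”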

[7] = test system: HeLa; assay: Antiproliferative activity against human HeLa cells assessed as reduction in cell growth incubated for 72 hrs by MTT assay; format: functional, cell-based
Procedure, shortened: as §1, with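 “h. IC50 taken as concentration giving 50% growth inhibition versus untreated control.” for “h.”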

[8] = test system: MRC5; assay: Cytotoxicity against human MRC5 cells assessed as reduction in cell viability incubated for 72 hrs by MTT assay; format: cell-based; conditions: MRC5, 72 h; procedure, shortened: as §1
[9] = test system: K562; assay: Potency index, ratio of tiazofurin IC50 to compound IC50 for cytotoxicity against human K562 cells incubated for 72 hrs by MTT assay; format: functional
[10] = test system: Jurkat; assay: Potency index, ratio of tiazofurin IC50 to compound IC50 for cytotoxicity against human Jurkat cells incubated for 72 hrs by MTT assay; format: functional
[11] = test system: HT-29; assay: Potency index, ratio of tiazofurin IC50 to compound IC50 for cytotoxicity against human HT-29 cells incubated for 72 hrs by MTT assay; format: functional
[12] = test system: HeLa; assay: Potency index, ratio of tiazofurin IC50 to compound IC50 for cytotoxicity against human HeLa cells incubated for 72 hrs by MTT assay; format: functional
[13] = test system: K562; assay: Potency index, ratio of doxorubicin IC50 to compound IC50 for cytotoxicity against human K562 cells incubated for 72 hrs by MTT assay; format: functional
[14] = test system: Jurkat; assay: Potency index, ratio of doxorubicin IC50 to compound IC50 for cytotoxicity against human Jurkat cells incubated for 72 hrs by MTT assay; format: functional
[15] = test system: HT-29; assay: Potency index, ratio of doxorubicin IC50 to compound IC50 for cytotoxicity against human HT-29 cells incubated for 72 hrs by MTT assay; format: functional
[16] = test system: HeLa; assay: Potency index, ratio of doxorubicin IC50 to compound IC50 for cytotoxicity against human HeLa cells incubated for 72 hrs by MTT assay; format: functional
[17] = test system: K562; assay: Cell cycle arrest in human K562 cells assessed as accumulation in G2/M phase incubated for 72 hrs by propidium iodide staining based flow cytometry (reference value: 15.45%); format: functional
Procedure, shortened: (§2)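 Exponentially growing K562 cells treated for 24 or 72 h, untreated cells as control; cells stained with propidium iodide and DNA content read by flow cytometry. Phase distribution (subG1, G0/G1, S, G2/M) taken from one-parameter histograms, subG1 scored as hypodiploid, apoptotic cells.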

[18] = test system: K562; assay: Cell cycle arrest in human K562 cells assessed as accumulation in S phase incubated for 72 hrs by propidium iodide staining based flow cytometry (reference value: 36.05%); format: functional; procedure, shortened: as §2
[19] = test system: K562; assay: Cell cycle arrest in human K562 cells assessed as accumulation in G0/G1 phase incubated for 72 hrs by propidium iodide staining based flow cytometry (reference value: 45.43%); format: functional; procedure, shortened: as §2
[20] = test system: K562; assay: Cell cycle arrest in human K562 cells assessed as accumulation in SubG1 phase incubated for 72 hrs by propidium iodide staining based flow cytometry (reference value: 3.07%); format: functional; procedure, shortened: as §2
[21] = test system: K562; assay: Induction of apoptosis in human K562 cells incubated for 72 hrs by annexin V FITC and propidium iodide staining based flow cytometry relative to control; format: functional; set-up: concentration or dose not given beside the values
Procedure, shortened: (§3)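 K562 cells treated for 72 h, stained with Annexin V-FITC/propidium iodide and analysed by flow cytometry. Apoptotic, necrotic and live fractions scored as percent of gated cells; specific apoptosis and specific necrosis calculated from these counts.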

[22] = test system: K562; assay: Induction of necrosis in human K562 cells incubated for 72 hrs by annexin V FITC and propidium iodide staining based flow cytometry relative to control; format: functional; set-up: concentration or dose not given beside the values; procedure, shortened: as §3
[23] = test system: K562; assay: Induction of apoptosis in human K562 cells assessed as Bcl2 level incubated for 72 hrs by Western blot analysis (reference value: 100%); format: functional
Procedure, shortened: (§4)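 K562 cells treated for 72 h; Bcl-2, BAX, caspase 3 precursor (32 kDa), caspase 3 active subunit (18 kDa) and PARP (112 and 85 kDa) measured by Western blot and expressed as % of untreated control.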

[24] = test system: K562; assay: Induction of apoptosis in human K562 cells assessed as Bax level incubated for 72 hrs by Western blot analysis (reference value: 100%); format: functional; procedure, shortened: as §4
[25] = test system: K562; assay: Induction of apoptosis in human K562 cells assessed as 32 kDa Caspase 3 precursor level incubated for 72 hrs by Western blot analysis (reference value: 100%); format: functional; procedure, shortened: as §4
[26] = test system: K562; assay: Induction of apoptosis in human K562 cells assessed as 18 kDa Caspase 3 active subunit level incubated for 72 hrs by Western blot analysis (reference value: 100%); format: functional; procedure, shortened: as §4
[27] = test system: K562; assay: Induction of apoptosis in human K562 cells assessed as 112 kDa PARP level incubated for 72 hrs by Western blot analysis (reference value: 100%); format: functional; procedure, shortened: as §4
[28] = test system: K562; assay: Induction of apoptosis in human K562 cells assessed as 85 kDa PARP level incubated for 72 hrs by Western blot analysis (reference value: 100%); format: functional; procedure, shortened: as §4
[29] = test system: K562; assay: Induction of apoptosis in human K562 cells assessed as reduction in cell membrane integrity at cytotoxic IC50 incubated for 72 hrs by acridine orange and ethidium bromide double staining based fluorescence microscopy; format: functional
[30] = test system: K562; assay: Genotoxicity in human K562 cells assessed as increase in DNA damage at cytotoxic IC50 incubated for 72 hrs by comet assay; format: toxicity, cell-based; conditions: k562, 72 h
Procedure, shortened: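 Modified alkaline comet assay: cells set in agarose on slides, electrophoresed horizontally, stained with ethidium bromide and imaged by fluorescence microscopy. 50 comets scored per sample; mean tail moment used as the DNA-damage measure.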

[31] = test system: K562; assay: Induction of necrosis in human K562 cells incubated for 24 hrs by annexin V FITC and propidium iodide staining based flow cytometry relative to control; format: functional; set-up: concentration or dose not given beside the values
[32] = test system: K562; assay: Cell cycle arrest in human K562 cells assessed as accumulation in G2/M phase incubated for 24 hrs by propidium iodide staining based flow cytometry (reference value: 14.29%); format: functional; procedure, shortened: as §2
[33] = test system: K562; assay: Cell cycle arrest in human K562 cells assessed as accumulation in S phase incubated for 24 hrs by propidium iodide staining based flow cytometry (reference value: 48.38%); format: functional; procedure, shortened: as §2
[34] = test system: K562; assay: Cell cycle arrest in human K562 cells assessed as accumulation in G0/G1 phase incubated for 24 hrs by propidium iodide staining based flow cytometry (reference value: 36.28%); format: functional; procedure, shortened: as §2
[35] = test system: K562; assay: Cell cycle arrest in human K562 cells assessed as accumulation in sub-G1 phase incubated for 24 hrs by propidium iodide staining based flow cytometry (reference value: 1.05%); format: functional; procedure, shortened: as §2
[36] = test system: K562; assay: Cell cycle arrest in human K562 cells assessed as decrease in cell accumulation at G2/M phase incubated for 72 hrs by propidium iodide staining based flow cytometry relative to tiazofurin; format: functional; procedure, shortened: as §2

NC(=O)c1csc([C@@H]2O[C@H](CO)[C@H](N)[C@H]2O)n1 gave an Activity [1] of 6.35%, an IC50 [2] of 35 nM and an IC50 [3] of 9390 nM. The IC50 [4] was 3.6 nM, the IC50 [5] was 3850 nM and the IC50 [6] was 5 nM. The IC50 [7] was 12 nM, the IC50 [8] was over 100000 nM and the “Ratio IC50” value [9] was 11 - 318. The “Ratio IC50” value [10] was 11 - 318, the “Ratio IC50” value [11] was 11 - 318 and the “Ratio IC50” value [12] was 11 - 318. The “Ratio IC50” value [13] was 5 - 30, the “Ratio IC50” value [14] was 5 - 30 and the “Ratio IC50” value [15] was 5 - 30. The “Ratio IC50” value [16] was 5 - 30, the Activity [17] was 13.77% and the Activity [18] was 32.99%. It also gave an Activity [19] of 40.45%, an Activity [20] of 12.78% and an Activity [21] of 34.37%. It also gave an Activity [22] of 20.43%, an Activity [23] of 164.9% and an Activity [24] of 240.62%. For the same compound, the Activity [25] was 1465.64%, the Activity [26] was 172.46% and the Activity [27] was 84.76%. For the same compound, the Activity [28] was 104.95%, the Activity [29] was “Active” and the Activity [30] was “Toxic”. For the same compound, the Activity [31] was -0.99%, the Activity [32] was 4.72% and the Activity [33] was 35.75%. The Activity [34] was 55.65%, the Activity [35] was 3.87% and the “fold change (FC)” value [36] was 2 - 2.4.

Reference: ChEMBL document CHEMBL4406856, “Structure based design, synthesis and in vitro antitumour activity of tiazofurin stereoisomers with nitrogen functions at the C-2' or C-3' positions” (Eur J Med Chem, 2019)
